The record followed here is ChEMBL document CHEMBL1811788, “Chaxamycins A-D, bioactive ansamycins from a hyper-arid desert Streptomyces sp” (2011).

≈ marks a conversion by molar mass, not a printed value.

In experiment [1] the test system is Staphylococcus aureus. The experiment is described as follows: Antibacterial activity against Staphylococcus aureus ATCC 25923 after 18 hrs by microtiter plate reader assay. The experiment is classed as functional. Particulars: ATCC 25923, 18 h.
The test system of experiment [2] is Staphylococcus aureus. Description: Antibacterial activity against Staphylococcus aureus RN4220 after 18 hrs by microtiter plate reader assay. Format: functional. Particulars: RN4220, 18 h. Put shortly:
(§1)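 S. aureus grown in Müller-Hinton broth to early stationary phase, diluted to OD650 = 0.0005. Broth microdilution in triplicate, with at least two independent cultures per strain. Test compound (32–0.016 μg/mL) and rifampicin control (0.03–0.001 μg/mL) dissolved in DMSO (up to 0.63%). Incubated 18 h at 37 °C, growth read at OD620. MIC taken as lowest concentration showing no growth versus MH broth control.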

The subject of experiment [3] is Staphylococcus aureus. Description: Antibacterial activity against scottish methicillin-resistant Staphylococcus aureus isolate 106 isolated from patient nasal swab after 18 hrs by microtiter plate reader assay. Particulars: isolate 106, 18 h. Format: functional. Put shortly: as §1
Experiment [4] has as its system Staphylococcus aureus. The experiment is described as follows: Antibacterial activity against scottish methicillin-resistant Staphylococcus aureus isolate 124 isolated from patient open wound after 18 hrs by microtiter plate reader assay. Format: functional. To be noted: isolate 124, 18 h. Put shortly:
as §1

Experiment [5] has as its system Staphylococcus aureus. Description: Antibacterial activity against scottish methicillin-resistant Staphylococcus aureus isolate 116 isolated from patient knee abscess after 18 hrs by microtiter plate reader assay. The experiment is classed as functional. To be noted: isolate 116, Knee. Put shortly: as §1
Experiment [6] has as its system Staphylococcus aureus. Description: Antibacterial activity against epidemic methicillin-resistant Staphylococcus aureus isolate 15 isolated from patient urine infection after 18 hrs by microtiter plate reader assay. The experiment is classed as functional. Particulars: isolate 15, Urine. Put shortly:
as §1

In experiment [7] the test system is Staphylococcus aureus. Description: Antibacterial activity against scottish methicillin-resistant Staphylococcus aureus isolate 161 (PF161) isolated from patient thigh abscess after 18 hrs by microtiter plate reader assay. The experiment is classed as functional. Particulars: isolate 161, Thigh muscle. Put shortly:
as §1

Experiment [8] deals with Staphylococcus aureus. The experiment is described as follows: Antibacterial activity against scottish methicillin-resistant Staphylococcus aureus isolate 126 isolated from patient nasal swab after 18 hrs by microtiter plate reader assay. Format: functional. To be noted: isolate 126, 18 h. Put shortly:
as §1

Experiment [9] concerns Staphylococcus aureus. The experiment is described as follows: Antibacterial activity against scottish methicillin-resistant Staphylococcus aureus […] isolated from patient arm cellulitis after 18 hrs by microtiter plate reader assay. Format: functional. To be noted: isolate 153, 18 h. Put shortly:
as §1

Experiment [10] concerns Staphylococcus aureus. The experiment is described as follows: Antibacterial activity against scottish methicillin-resistant Staphylococcus aureus isolate 105 isolated from patient toe wound after 18 hrs by microtiter plate reader assay. The experiment is classed as functional. To be noted: isolate 105, 18 h. Put shortly: as §1
Experiment [11] deals with Staphylococcus aureus. The experiment is described as follows: Antibacterial activity against epidemic methicillin-resistant Staphylococcus aureus isolate 16 isolated from patient graft wound after 18 hrs by microtiter plate reader assay. Particulars: isolate 16, 18 h. The experiment is classed as functional. The method in brief: as §1
For experiment [12], the system named is Staphylococcus aureus. The experiment is described as follows: Antibacterial activity against scottish methicillin-resistant Staphylococcus aureus isolate 161 (PF161d) isolated from patient buttock abscess after 18 hrs by microtiter plate reader assay. The experiment is classed as functional. Particulars: isolate 161, 18 h. The method in brief:
as §1

A further experiment concerns Escherichia coli. The experiment is described as follows: Antibacterial activity against Escherichia coli ATCC 25922 by agar diffusion method with regression line analysis.

As to `CC(=O)O[C@H]1[C@H](C)[C@H](O)[C@H](C)[C@@H](O)[C@@H](C)/C=C/C=C\C(=O)NC2=C(C)C(=O)c3c(c(O)c(C)c4c3[C@H](O)[C@](C)(O/C=C/[C@H](O)[C@H]1C)O4)C2=O` [CHAXAMYCIN D], the MIC is 0.05 µg/mL (≈ 0.0731 µM) in the experiment with Staphylococcus aureus [1]; 0.06 µg/mL (≈ 0.0878 µM) in the experiment with Staphylococcus aureus [2]; 0.25 µg/mL (≈ 0.366 µM) in the experiment with Staphylococcus aureus [3]; 0.13 µg/mL (≈ 0.19 µM) in the experiment on Staphylococcus aureus [4]; 0.13 µg/mL (≈ 0.19 µM) in the experiment with Staphylococcus aureus [5]; 0.06 µg/mL (≈ 0.0878 µM) in the experiment on Staphylococcus aureus [6]. Besides, the MIC was 0.13 µg/mL (≈ 0.19 µM) against Staphylococcus aureus [7]; 0.13 µg/mL (≈ 0.19 µM) with Staphylococcus aureus [8]; 0.25 µg/mL (≈ 0.366 µM) in the experiment with Staphylococcus aureus [9]; 0.13 µg/mL (≈ 0.19 µM) in the experiment with Staphylococcus aureus [10]; greater than 32 µg/mL against Staphylococcus aureus [11]; 0.25 µg/mL (≈ 0.366 µM) against Staphylococcus aureus [12]. This molecule also had an MIC with Escherichia coli of 1.21 µg/mL (≈ 1.77 µM).
As to `CO[C@H]1/C=C/O[C@@]2(C)Oc3c(C)c(O)c4c(O)c(c(/C=N/N5CCN(C)CC5)c(O)c4c3C2=O)NC(=O)/C(C)=C\C=C\[C@H](C)[C@H](O)[C@@H](C)[C@@H](O)[C@@H](C)[C@H](OC(C)=O)[C@@H]1C` [RIFAMPIN], the MIC in the experiment with Staphylococcus aureus [2] is 0.002 µg/mL (≈ 0.00243 µM); in the experiment on Staphylococcus aureus [3], 0.004 µg/mL (≈ 0.00486 µM); against Staphylococcus aureus [5], 0.002 µg/mL (≈ 0.00243 µM); in the experiment with Staphylococcus aureus [6] it was 0.002 µg/mL (≈ 0.00243 µM); in the experiment with Staphylococcus aureus [10] it was 0.002 µg/mL (≈ 0.00243 µM); against Staphylococcus aureus [11], 4 µg/mL (≈ 4.86 µM).

Broadly, the MIC is the least concentration at which growth counts as inhibited. A lower MIC goes with a more susceptible organism.
